# Only some compounds are listed: those with a hit (about 2.3% of all), similar ones and a draw of the others.
# TRPC4 act = TRPC4 (mouse) channel activation; Q9QUQ5; HEK293 TRPC4beta/mu-opioid, Fluo4 calcium fluorescence; active compounds read high; B-score at 10 µM; 310,000 tested, 0.49% active;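 active = B-score above 5 SD of library B-scores, and initial fluorescence ratio not above library mean plus 5 SD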;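 note: positive B-score marks a calcium rise read as TRPC4 activation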
#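 Material: HEK293 stable line with TRPC4beta plus mu-opioid receptor; technique: Fluo4 calcium-sensitive dye fluorescence, kinetic, 1 Hz baseline; timing: Fluo4 dye loading 45 min at room temperature, 110 s recording; controls: assay buffer as low control, maximal DAMGO as high control; read-out: integrated baseline-normalised fluorescence ratio, converted to per-well B score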
# TRPC6 inh = mouse TRPC6 channel inhibition; HEK293-TRPC6, membrane potential dye, ACh-evoked depolarization; active compounds read low; B-score at 10 µM; 310,000 tested, 1.1% active; AID 2553;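 active = B-score under library mean minus 3 SD, initial fluorescence not abnormally high, positive integrated signal ratio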;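 note: B-score derived from integrated fluorescence ratio over the kinetic read; more negative B-score means stronger inhibition of depolarization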
# TRPC4 block = inhibitors of mouse TRPC4 channel. Q9QUQ5. HEK293 TRPC4beta/mu-opioid, DAMGO-evoked Fluo4 calcium flux; active compounds read low. B-score at 10 µM. 300,000 tested, 0.39% active;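 active = B-score over 3 SD under the library average, no early fluorescence shift, positive overall ratio signal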
#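 Test system – stable TRPC4beta/mu-opioid receptor HEK293 cells · Probe or stimulus – DAMGO, a submaximal dose followed by a maximal one · Dosing – one concentration per compound · Signal – Fluo4 calcium fluorescence by kinetic imaging, 5 s 1 Hz baseline · Evaluation – per-well B score of integrated baseline-normalized Fluo4 ratio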
# TRPC6 act = activates the mouse TRPC6 cation channel; HEK293-TRPC6 membrane potential dye fluorescence; active compounds read high; AID 2550; B-score at 10 µM; 310,000 tested, 0.13% active;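 active = B-score of the integrated fluorescence ratio above library mean plus 3 SD, and starting fluorescence ratio within library mean plus 5 SD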;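 note: higher score means more depolarization so channel activation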
# TRPC4 PAM = allosterically enhances the mouse TRPC4 cation channel | 310,000 tested, 0.42% active | AID 2227 | HEK293 TRPC4beta/mu-opioid, DAMGO EC20, Fluo-4 Ca2+ flux; active compounds read high | B-score at 10 µM;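 active = B-score of calcium response area above 5 SD of library B-scores, with initial fluorescence ratio within 5 SD of library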;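 note: B-score of integrated fluorescence ratio over time as area under calcium response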
# Starred values were filed as active, the others as inactive; i = inactive; nt = no result shown.
SMILES,TRPC4 act,TRPC6 inh,TRPC4 block,TRPC6 act,TRPC4 PAM
CC(C)COc1ccc(CN=C(N)N=C(N)N)cc1Cl,50*,i,i,i,i
Nc1[nH][nH]c(=O)c1N=Nc1cccc(Cl)c1,i,i,i,i,10*
Cn1cc(CNCC2CCCO2)c(-c2ccc(Oc3ccccc3)cc2)n1 (stereo not drawn),i,i,-7*,i,i
Cn1c2ccccc2c(=O)c2ccc(C#CC3(N)CCCCC3)cc21,i,-8.6*,i,i,i
CCOC(=O)C1(CC2CC2)CCN(Cc2cc(Cl)c(O)c(OC)c2)CC1,i,i,-9*,i,i
Nc1nc(N2CCN(C(=O)c3ccco3)CC2)nc2ccc(Br)cc12,i,i,i,i,i
O=C(CCc1ccc(F)c(F)c1)NC1CCCN(Cc2ccc(Cl)cc2)C1 (stereo not drawn),53*,i,i,i,i
CNC(=O)NC(=O)COc1ccc2oc3c(c2c1)CCCC3,i,i,i,i,i
CCn1c(=O)cc(OCC(=O)NCCCN2CC(C)CC(C)C2)c2ccccc21 (stereo not drawn),90*,i,i,i,i
CCOC(=O)C(C)Sc1nc2c(c(=O)[nH]c(=O)n2C)n1Cc1ccc(Cl)cc1 (stereo not drawn),i,i,-6*,i,i
CCCN1CCC(NC(=O)CCc2nnc(Cc3cc(OC)ccc3OC)o2)CC1,55*,i,i,i,10*
COc1ccc(C)cc1N(C(=O)c1ccccc1F)c1nc2ccccc2s1,i,i,-6*,i,i
Cc1ccc(SCCC(=O)NCCSCc2ccco2)cc1,i,i,i,i,i
Cc1[nH]n(-c2ccccc2)c(=O)c1/C=N/NC(=O)c1ccc(O)cc1O,i,i,i,i,i
CCC(=O)N1CCc2cc(S(=O)(=O)NCCCN(CC)Cc3ccccc3)ccc21,50*,i,i,i,i
CCN1CCN(c2ccc(S(=O)(=O)N3CCOCC3)cc2NC(=O)c2cc(Cl)nc3ccccc23)CC1,47*,i,i,i,i
COc1cc(CN(C2CCCCC2C)S(=O)(=O)c2ccc(S(=O)(=O)NC3CC3)cc2)cc(OC)c1OC (stereo not drawn),i,i,i,i,i
Cc1nc(NCCc2cnc[nH]2)c2oc3ccccc3c2n1,82*,i,i,i,i
Cc1ccccc1NC(=O)NCCCN1CCN(c2ccccc2)CC1,i,i,i,i,i
CCOc1ccc(N2C(=O)CNC2=S)cc1,i,i,i,i,i
CCOC(=O)C1(CCOc2ccccc2)CCN(Cc2cnc(SC)nc2)CC1,i,i,i,i,i
O=C(NC1CCCC1)c1cc2ccccc2o1,i,i,i,i,20*
CCCCC(=O)c1c(O)c2ccccc2oc1=O,i,i,i,i,i
COc1ccc(C(=O)C2CCCN(Cc3ccc4nonc4c3)C2)c(OC)c1 (stereo not drawn),i,i,-6*,i,i
OCCCC1CCCN(Cc2cn[nH]c2-c2ccc(F)cc2F)C1 (stereo not drawn),i,i,i,i,i
SMILES,TRPC4 act,TRPC6 inh,TRPC4 block,TRPC6 act,TRPC4 PAM
O=C(NCC1CCCN(C2Cc3ccccc3C2)C1)c1cccs1 (stereo not drawn),i,i,i,i,i
Cc1cccn2c(=O)c3cc(S(=O)(=O)c4ccccc4)c(=N)n(Cc4ccco4)c3nc12,i,i,i,i,10*
O=C(Nc1cc(-c2ccccc2)[nH]n1)c1ccc(Cl)cc1,i,i,i,i,i
COc1ccc(-c2cc(=O)oc3c(C)c(O)c(CN(C)C)cc23)cc1,i,i,i,i,i
O=C(C1=C[C@H](c2ccc(C(F)(F)F)cc2)C[C@H](OCCCCO)O1)N1CCOCC1,133*,i,i,i,i
CCOCCCNC(=O)c1ccc2c(=O)n(CCCOCC)c(=S)[nH]c2c1,i,i,i,i,i
Cc1n[nH]c(C)c1CCCCOc1ccccc1F,i,i,-6*,i,i
O=C(c1sc2ccccc2c1Cl)N(Cc1ccco1)C1CCS(=O)(=O)C1 (stereo not drawn),59*,i,i,i,i
Cc1cc(OCC(O)CN)ccc1Cl (stereo not drawn),143*,i,i,i,i
COc1cc(OC)c(C2N(c3ccc(Cl)cc3)C(=O)C3CCCN32)cc1OC (stereo not drawn),i,i,i,i,12*
Cc1cc(NC(=O)CCN2CCCCC2)ccc1Br,i,i,i,i,i
CC(C)N(C(=O)CSc1nnc(-c2cc3ccccc3cc2O)n1Cc1ccco1)C(C)C,i,i,i,i,i
CSc1nc(N2CCOCC2)c2c3c(sc2n1)CCCC3,i,i,-6*,i,i
O=C(Nc1ccc(Br)cc1)c1cccc(-n2cnnn2)c1,i,i,i,i,i
Cc1ccsc1C(=O)NN=C1CCCCCC1,i,i,i,i,i
COc1ccc(-n2c(O)c(/C=N/NS(=O)(=O)c3ccc(C)c([N+](=O)[O-])c3)c3ccccc3c2=O)cc1OC,56*,i,i,i,i
CC(=O)Nc1ccc(SCC(=O)N(C)C2CCS(=O)(=O)C2)cc1 (stereo not drawn),i,i,i,i,i
COc1cc(/C=C(\NC(=O)c2ccccc2)C(=O)N2CC3CC(C2)c2cccc(=O)n2C3)cc(OC)c1OC (stereo not drawn),i,i,i,i,i
NNc1nnc2c3cc(F)ccc3n(Cc3ccccc3)c2n1,i,i,i,i,i
Cc1sc2ncnc(NCC(C)(C)N3CCOCC3)c2c1C,162*,i,i,i,i
Cn1c(=O)c2c(ncn2CC(=O)OCC(=O)Nc2ccc(Cl)cc2)n(C)c1=O,i,i,i,i,i
COC(=O)c1sc(-c2ccc(C(C)(C)C)cc2)cc1NC(=O)CSCC(=O)O,i,i,-6*,i,i
CCN1CCN(S(=O)(=O)c2cc(C(=O)O)ccc2Cl)CC1,i,i,i,i,i
CCCOP(=O)(c1ccc(N(C)C)cc1)C(O)c1ccc(Cl)cc1Cl (stereo not drawn),i,i,i,i,10*
Cc1ccc(SCCCCN2CCNCC2)cc1,i,i,i,i,13*
Cc1ccc(-c2c(C(=O)N/N=C/c3ccc(OC(C)C)cc3)nnn2-c2nonc2N)cc1,i,i,i,i,18*
Cc1ccc(S(=O)(=O)N/N=C/c2ccc(C#N)cc2)cc1,i,i,i,i,i
